This note sets out measurements from ChEMBL document CHEMBL1806353, “Synthesis of antitrypanosomal 1,2-dioxane derivatives based on a natural product scaffold” (Bioorg Med Chem Lett, 2011).

Molecules are shown by their SMILES.

In this experiment the test system is Trypanosoma brucei brucei. Briefly: Antitrypanosomal activity against blood stream form of Trypanosoma brucei brucei BF427 after 48 hrs by Alamar Blue assay. The following applies: BF427, 48 h. It counts as functional, organism-based. The method in brief: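 Bloodstream-form T. b. brucei 427, starting inoculum 2 × 10³ parasites per well, exposed to 2-fold serial drug dilutions in HMI-9 with 10% FBS for 48 h at 37 °C, 5% CO₂. Final DMSO no more than 0.08%. Alamar Blue then added for a further 4 h, fluorescence read at 544/590 nm. IC50 from three biological replicates, each averaging three technical replicates.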
Background: Alamar Blue is a resazurin reagent that responds to reducing activity.
By IC50 is commonly meant the point on the concentration scale where inhibition reaches its midpoint. For the molecule `C=C[C@@H]1CC[C@@H](CC(=O)OCc2ccccc2)OO1`, the concentration for half-maximal inhibition (IC50) was 3030 nM.

Molecule `CCOC(=O)/C=C\[C@@H]1CC[C@@H](CC(=O)OCc2ccccc2)OO1` displayed a half-maximal inhibitory concentration (IC50) of 1350 nM.

In turn, `CCOC(=O)/C=C/[C@@H]1CC[C@@H](CC(=O)OCc2ccccc2)OO1` came in with an IC50 of 620 nM.

For `CC(=O)/C=C\[C@@H]1CC[C@@H](CC(=O)OCc2ccccc2)OO1`, the midpoint of inhibition, the IC50, lay at 1880 nM.

On to `CC(C)(C)OC(=O)/C=C\[C@@H]1CC[C@@H](CC(=O)OCc2ccccc2)OO1`, for which half-maximal inhibition (IC50) was put at 370 nM.

`CC(C)(C)OC(=O)/C=C/[C@@H]1CC[C@@H](CC(=O)OCc2ccccc2)OO1` had an IC50 of 200 nM.

For `O=C(/C=C\[C@@H]1CC[C@@H](CC(=O)OCc2ccccc2)OO1)OCc1ccccc1`, the IC50 came out at 240 nM.

The molecule `O=C(/C=C/[C@@H]1CC[C@@H](CC(=O)OCc2ccccc2)OO1)OCc1ccccc1` showed a half-inhibitory concentration (IC50) of 640 nM.

`CC(=O)/C=C/[C@@H]1CC[C@@H](CC(=O)OCc2ccccc2)OO1` registered an IC50 of 900 nM.

Turning to `O=C(C[C@@H]1CC[C@@H](/C=C\C(=O)c2ccccc2)OO1)OCc1ccccc1`, half-maximal inhibition (IC50) was put at 580 nM.

As for `O=C(C[C@@H]1CC[C@@H](/C=C/C(=O)c2ccccc2)OO1)OCc1ccccc1`, the IC50 is 510 nM.

In turn, `N=C(N)c1ccc(OCCCCCOc2ccc(C(=N)N)cc2)cc1` showed an IC50 of 860 nM.

`N#CC=C[C@@H]1CC[C@@H](CC(=O)OCc2ccccc2)OO1` (mixture of isomers) displayed a 50% inhibitory concentration (IC50) of 3140 nM.
